Measured values reported in ChEMBL document CHEMBL5137075, “Discovery of a First-in-Class Degrader for Nuclear Receptor Binding SET Domain Protein 2 (NSD2) and Ikaros/Aiolos” (J Med Chem, 2022).
Blank lines part the entries; values can stand above or below the compound they belong to. The source made the active and inactive calls. The rule behind the calls is not given here.

How the values were obtained:
[1] = target: T1, Histone-lysine N-methyltransferase NSD2 (Homo sapiens, UniProt O96028); test: Binding affinity to N-terminal GST-tagged human NSD2 PWWP1 domain (208 to 369 residues) expressed in Escherichia coli […] (DE3) cells assessed as dissociation constant by isothermal titration calorimetry assay
T1 sequence (O96028 whole entry): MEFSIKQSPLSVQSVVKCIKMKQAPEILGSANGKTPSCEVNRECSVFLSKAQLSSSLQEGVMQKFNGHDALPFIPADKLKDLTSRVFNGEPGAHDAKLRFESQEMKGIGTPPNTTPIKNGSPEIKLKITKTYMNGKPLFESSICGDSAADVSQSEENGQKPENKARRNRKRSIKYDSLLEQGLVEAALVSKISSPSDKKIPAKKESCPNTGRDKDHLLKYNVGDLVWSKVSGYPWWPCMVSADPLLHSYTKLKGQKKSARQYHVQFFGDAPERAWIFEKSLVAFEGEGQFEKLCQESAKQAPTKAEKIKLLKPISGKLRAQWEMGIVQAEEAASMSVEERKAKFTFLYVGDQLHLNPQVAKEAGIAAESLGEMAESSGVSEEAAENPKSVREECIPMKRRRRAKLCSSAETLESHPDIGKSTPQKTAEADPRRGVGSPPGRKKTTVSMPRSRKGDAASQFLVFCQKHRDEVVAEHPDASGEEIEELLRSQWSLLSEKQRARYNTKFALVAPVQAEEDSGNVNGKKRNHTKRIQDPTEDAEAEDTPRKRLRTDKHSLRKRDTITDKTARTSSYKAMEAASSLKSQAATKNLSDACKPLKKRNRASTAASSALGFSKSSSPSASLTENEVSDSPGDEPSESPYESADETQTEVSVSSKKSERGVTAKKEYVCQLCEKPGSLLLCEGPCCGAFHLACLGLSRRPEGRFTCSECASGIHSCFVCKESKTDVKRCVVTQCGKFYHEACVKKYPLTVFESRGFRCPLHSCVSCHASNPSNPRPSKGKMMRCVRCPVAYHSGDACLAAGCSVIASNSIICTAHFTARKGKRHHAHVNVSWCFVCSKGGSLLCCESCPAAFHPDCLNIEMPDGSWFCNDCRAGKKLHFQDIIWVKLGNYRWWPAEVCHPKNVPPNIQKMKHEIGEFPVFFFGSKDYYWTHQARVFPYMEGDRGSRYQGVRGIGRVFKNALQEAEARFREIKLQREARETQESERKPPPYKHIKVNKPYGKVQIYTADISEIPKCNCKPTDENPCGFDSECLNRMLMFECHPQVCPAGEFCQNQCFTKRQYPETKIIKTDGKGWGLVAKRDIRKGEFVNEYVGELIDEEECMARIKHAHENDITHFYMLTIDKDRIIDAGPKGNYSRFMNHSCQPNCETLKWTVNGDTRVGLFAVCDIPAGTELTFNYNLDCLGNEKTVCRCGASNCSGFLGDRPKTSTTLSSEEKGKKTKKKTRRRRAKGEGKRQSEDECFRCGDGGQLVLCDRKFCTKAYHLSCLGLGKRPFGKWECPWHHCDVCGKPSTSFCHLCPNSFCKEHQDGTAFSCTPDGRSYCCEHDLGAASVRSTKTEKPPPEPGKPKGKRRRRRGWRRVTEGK

[2] = target: von Hippel-Lindau disease tumor suppressor/Histone-lysine N-methyltransferase NSD2 (Homo sapiens) (UniProt O96028+P40337); test: Protac activity at VHL E3 ligase/ NSD2 PWWP1 domain (208 to 369 residues) in HEK293FT cells assessed as induction of NSD2 degradation at 2.5 to 10 uM incubated for 48 hrs by Western blot analysis; assay type: cell-based; settings: dose 2.5-10 µM
Outline: (§1)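 293FT cells (DMEM, 10% FBS) were treated with DMSO or compound at the indicated concentrations for 48 h. NSD2 was detected by Western blot of NP-40 lysates with GAPDH as loading control. Blots are representative of at least two independent experiments.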

[3] = target: T2, Cereblon/Ikaros (Homo sapiens) (UniProt Q96SW2+Q13422); test: Protac activity at CRBN/IKZF1 in human KMS-11 cells assessed as induction of IKZF1 degradation at 2.5 uM incubated for 72 hrs by Western blot analysis; assay type: cell-based
Outline: (§2)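 KMS11 or H929 myeloma cells were treated with DMSO or 2.5 μM for 72 h. IKZF1 and IKZF3 were measured by Western blot with GAPDH as loading control, representative of two independent experiments.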

[4] = target: T2, Cereblon/Ikaros (Homo sapiens); test: Protac activity at CRBN/IKZF1 in human NCI-H929 cells assessed as induction of IKZF1 degradation at 2.5 uM incubated for 72 hrs by Western blot analysis; assay type: cell-based; outline: as §2
[5] = target: T3, Protein cereblon/Zinc finger protein Aiolos (Homo sapiens) (UniProt Q96SW2+Q9UKT9); test: Protac activity at CRBN/IKZF3 in human KMS-11 cells assessed as induction of IKZF3 degradation at 2.5 uM incubated for 72 hrs by Western blot analysis; assay type: cell-based; outline: as §2
[6] = target: T3, Protein cereblon/Zinc finger protein Aiolos (Homo sapiens); test: Protac activity at CRBN/IKZF3 in human NCI-H929 cells assessed as induction of IKZF3 degradation at 2.5 uM incubated for 72 hrs by Western blot analysis; assay type: cell-based; outline: as §2
[7] = target: T4, Protein cereblon/Histone-lysine N-methyltransferase NSD2 (Homo sapiens, UniProt O96028+Q96SW2); test: Protac activity at CRBN E3 ligase/ NSD2 PWWP1 domain (208 to 369 residues) in HEK293FT cells assessed as induction of NSD2 degradation at 2.5 to 10 uM incubated for 48 hrs by Western blot analysis; assay type: cell-based; settings: dose 2.5-10 µM; outline: as §1
[8] = target: T4, Protein cereblon/Histone-lysine N-methyltransferase NSD2; test: Protac activity at CRBN E3 ligase/ NSD2 PWWP1 domain (208 to 369 residues) in HEK293FT cells assessed as induction of NSD2 degradation incubated for 48 hrs by Western blot analysis; assay type: cell-based; outline: as §1
[9] = target: T4, Protein cereblon/Histone-lysine N-methyltransferase NSD2; test: Protac activity at CRBN E3 ligase/ NSD2 PWWP1 domain (208 to 369 residues) in HEK293FT cells assessed as induction of NSD2 degradation by measuring maximal efficacy at 0.5 to 10 uM incubated for 48 hrs by Western blot analysis relative to control; assay type: cell-based; settings: dose 0.5-10 µM
Outline: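 293FT cells were exposed to 0.5–10 μM for 48 h. NSD2 was immunoblotted with GAPDH as loading control and band intensity quantified by densitometry to derive DC50 and Dmax. Results are mean ± SD of two independent experiments.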

[10] = target: T4, Protein cereblon/Histone-lysine N-methyltransferase NSD2; test: Protac activity at CRBN E3 ligase/ NSD2 PWWP1 domain (208 to 369 residues) in HEK293FT cells assessed as induction of NSD2 degradation 5 uM by Western blot analysis; assay type: cell-based; settings: time 0-72 hrs, TDE = time-dependent effect
Outline: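 293FT cells were treated at 5 μM for 0, 12, 24, 36, 48 or 72 h. Lysates were made in 50 mM Tris-HCl pH 8.0, 150 mM NaCl, 1% NP-40, and NSD2 was immunoblotted with GAPDH as loading control.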

[11] = target: T4, Protein cereblon/Histone-lysine N-methyltransferase NSD2; test: Protac activity at CRBN/NSD2 PWWP1 domain (208 to 369 residues) in wild type HEK293FT cells assessed as induction of NSD2 degradation at 0.5 to 10 uM incubated for 48 hrs by Western blot analysis; assay type: cell-based; settings: dose 0.5-10 µM
Outline: (§3)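 Wild-type 293FT cells, alongside a CRISPR-Cas9 CRBN-knockout 293FT line, were treated across a concentration range for 48 h. NSD2, IKZF3 and CRBN were immunoblotted with GAPDH as loading control, representative of at least two independent experiments.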

[12] = target: T3, Protein cereblon/Zinc finger protein Aiolos (Homo sapiens); test: Protac activity at CRBN/IKZF3 in wild type HEK293FT cells assessed as induction of IKZF3 degradation at 0.5 to 10 uM incubated for 48 hrs by Western blot analysis; assay type: cell-based; settings: dose 0.5-10 µM; outline: as §3
[13] = Cmax in Swiss albino mouse at 50 mg/kg, ip by LC-MS/MS analysis; assay type: ADME, organism-based; set-up: dose 50 mg/kg, route ip; settings: in vivo
Outline: (§4)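 Three male Swiss albino mice received a single 50 mg/kg intraperitoneal dose as a solution in 5% NMP/45% propylene glycol/50% PEG-400 (v/v). Blood was drawn at 0.5, 2 and 8 h and plasma stored at −70 °C. Plasma levels were measured by LC–MS/MS (LLOQ 5.14 ng/mL), reported as mean ± SD of three mice; mice were watched for clinical signs.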

KMS-11 = test: Antiproliferative activity against human KMS-11 cells assessed as inhibition of cell growth at 2.5 uM incubated for 8 days by automated TC10 cell counter based analysis; assay type: functional; settings: time 8.0 day
Outline: (§5)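 KMS11 or H929 cells (RPMI 1640, 10% FBS) seeded at 0.5 million per well in triplicate, treated with 2.5 μM or DMSO for 8 days. Compound-containing medium replaced every 2 days; cells diluted periodically to stay below 1 × 10^6/mL. Viability given relative to DMSO control as mean ± SD (n = 3).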

NCI-H929 = test: Antiproliferative activity against human NCI-H929 cells assessed as inhibition of cell growth at 2.5 uM incubated for 8 days by automated TC10 cell counter based analysis; assay type: functional; settings: time 8.0 day; outline: as §5
[14] = Tmax in Swiss albino mouse at 50 mg/kg, ip by LC-MS/MS analysis; assay type: ADME, organism-based; settings: in vivo; outline: as §4
[15] = Drug concentration in Swiss albino mouse plasma at 50 mg/kg, ip measured after 8 hrs by LC-MS/MS analysis; assay type: ADME, organism-based; outline: as §4
[16] = Toxicity in Swiss albino mouse assessed as clinical signs of toxicity at 50 mg/kg, ip administered for 8 hrs; assay type: organism-based; settings: in vivo; outline: as §4

Structure (SMILES): CN1C(=O)CCC(N2C(=O)c3cccc(NCC(=O)NCCCOc4ccc(NC(=O)c5ccc(CN(C(=O)c6ccc7c(c6)OCC(=O)N7)C6CC6)cc5)nc4)c3C2=O)C1=O (stereo not drawn)
Kd [1]: 900 nM

Activity [2]: Active
Structure (SMILES): Cc1ncsc1-c1ccc(CNC(=O)[C@@H]2C[C@@H](O)CN2C(=O)[C@@H](NC(=O)CCOCCOCCNC(=O)c2ccc(NC(=O)c3ccc(CN(C(=O)c4ccc5c(c4)OCC(=O)N5)C4CC4)cc3)cc2)C(C)(C)C)cc1

Activity [3]: Active
Activity [4]: Active
Activity [5]: Active
Activity [6]: Active
Structure (SMILES): CC(C)N(Cc1ccc(C(=O)Nc2ccc(OCCCNC(=O)CNc3cccc4c3C(=O)N(C3CCC(=O)NC3=O)C4=O)cn2)cc1)C(=O)c1ccc2c(c1)OCC(=O)N2 (stereo not drawn)

Activity [7]: Active
Kd [1]: 1100 nM
DC50 [8]: 5.2 µM
Emax [9]: > 82%
Activity [10]: Tde
Activity [3]: Active
Activity [4]: Active
Activity [5]: Active
Activity [6]: Active
Activity [11]: Active
Activity [12]: Active
Cmax [13]: 1350 nM
Tmax [14]: 30 min
concentration at 8 h [15]: 980 nM
Structure (SMILES): O=C(CNc1cccc2c1C(=O)N(C1CCC(=O)NC1=O)C2=O)NCCCOc1ccc(NC(=O)c2ccc(CN(C(=O)c3ccc4c(c3)OCC(=O)N4)C3CC3)cc2)nc1 (stereo not drawn)
inhibition (KMS-11): Active
inhibition (NCI-H929): Active
Activity [16]: Non-Toxic
